# Measurements pooled from the literature.
# Each line is one published result; the experiments were not run side by side.
# Target: Mitogen-activated protein kinase kinase kinase 10 (MAP3K10, Homo sapiens, UniProt Q02779)
Compound,observed,mode,technique,tested at,measurement,result
Cn1cncc1[C@@](O)(COc1ccc(C#N)cc1-c1ccc(OC(F)(F)F)cc1)c1ccc(C#N)cc1,cell-free assay,,competition with immobilised ligand,1 µM,remaining binding,98%
Cc1nn(C)cc1-c1nc2c(N3CCN(Cc4ccc(Cl)cc4)CC3)c(Cl)cnc2[nH]1,binding,,competition with immobilised ligand,1 µM,remaining binding,5.4%
CC(C)(C)c1cc(C=C(C#N)C#N)cc(Br)c1O,enzyme activity,inhibitor,,0.5 µM,remaining activity,100%
COc1ncccc1-c1cnn2ccc(N3CCN(C(=O)OC(C)C)CC3)nc12,binding,,competition with immobilised ligand,1 µM,remaining binding,96%
O=c1[nH]c2ccccc2n1C1CCN(Cc2ccc(-c3[nH]c4cc5ncnc5cc4nc3-c3ccccc3)cc2)CC1,cell-free assay,,,0.5 µM,remaining signal,102%
Cn1cc(-c2cc(F)cc(N3CCn4c(cc5c4CCCC5)C3=O)c2CO)cc(Nc2ccc(N3CCN(C4COC4)CC3)cn2)c1=O,enzyme activity,inhibitor,,0.1 µM,inhibition,-7%
N#CC1(c2ccccn2)CCN(Cc2cc(C(=O)O)c(=O)n3ccccc23)CC1,cell-free assay,,competition with immobilised ligand,1 µM,remaining binding,97%
Nc1ncc(-c2nc(N3CCOCC3)nc(N3CCOCC3)n2)c(C(F)F)n1,binding,,competition with immobilised ligand,10 µM,remaining binding,53%
Cn1cc(-c2cccc(N3CCc4c(sc5c4CC(C)(C)C5)C3=O)c2CO)cc(Nc2ccncn2)c1=O,enzyme activity,inhibitor,,1 µM,inhibition,-5%
